Measurements from ChEMBL document CHEMBL5036331 (J Med Chem, 2021).
pIC50: −log10 of the molar value. Converted amounts (≈) assume the structure as drawn. The source made the active and inactive calls. The calls are words filed in the database; no cut-off is given here.

What was measured:
[1] = Clearance in Wistar-Han rat hepatocytes at 1 uM measured for 2 to 90 mins by LC-MS/MS; format: ADME, cell-based, Hepatocyte; conditions: time 2-90 min; for CLhep predicted at 1 µM: Wistar-Han
[2] = Aqueous solubility of the compound at pH 4 for 24 hrs by HPLC-MS/MS; format: physicochemical
[3] = Apparent permeability of the compound across apical side to basolateral side in human CaCo-2 cells at 2 uM incubated for 2 hrs; format: ADME, cell-based
Method in brief: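 Caco-2 monolayers with TEER of at least 400 Ω·cm². Compound (predissolved in DMSO) added apically or basolaterally at a final 2 μM and incubated 2 h at 37 °C, in triplicate. Both compartments were sampled before and after, MeOH-precipitated and analysed by LC–MS/MS. Papp = (Vr/P0)(1/S)(P2/t).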

[4] = Clearance in Wistar-Han rat Liver microsomes at 1 uM measured for 2 to 90 mins by LC-MS/MS; format: ADME, Microsome; conditions: time 2-90 min
[5] = Clearance in Wistar-Han rat blood at 0.3 to 0.5 mg/kg, iv measured upto 24 hrs by HPLC with LC-MS/MS; format: ADME, organism-based; conditions: dose 0.3-0.5 mg/kg
[6] = Volume of distribution at steady state in Wistar-Han rat blood at 0.3 to 0.5 mg/kg, iv measured upto 24 hrs by HPLC with LC-MS/MS; format: ADME, organism-based; conditions: dose 0.3-0.5 mg/kg, read-out: Vdss
[7] = Half life in Wistar-Han rat blood at 0.3 to 0.5 mg/kg, iv measured upto 24 hrs by HPLC with LC-MS/MS; format: ADME, organism-based; conditions: dose 0.3-0.5 mg/kg
MOLM-13 [8] = assay: Antitumor activity against human MOLM-13 cells xenografted in AML mouse model assessed as tumor volume by measuring T/C ratio at 15 mg/kg, iv qd; format: functional
Method in brief: (§1)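 Nude mouse MOLM-13 AML xenograft. Compound dosed iv on the stated schedule, starting 5 days after tumor cell inoculation. Tumor volumes were followed. T/C ratio was taken from mean tumor volumes at the time point when the vehicle group was sacrificed, with significance tested against vehicle controls.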

MOLM-13 [9] = assay: Antitumor activity against human MOLM-13 cells xenografted in AML mouse model assessed as tumor volume by measuring T/C ratio at 35 mg/kg, iv administered once in 3 days; format: functional; conditions: time 3 day; method in brief: as §1
MOLM-13 [10] = assay: Antitumor activity against human MOLM-13 cells xenografted in AML mouse model assessed as tumor volume by measuring T/C ratio at 65 mg/kg, iv administered once in 5 days; format: functional; conditions: time 5 day; method in brief: as §1
[11] = Aqueous solubility of the compound at pH 6.5 for 24 hrs by HPLC-MS/MS; format: physicochemical
A2780 = assay: cells; format: functional, cell-based; conditions: Homo sapiens, A2780, 96 h
MOLM-13 [12] = assay: cells; format: functional, cell-based; conditions: Homo sapiens, MOLM-13, 96 h
[13] = Efflux ratio of apparent permeability across basolateral to apical side over apical to basolateral side in human Caco2 cells at 2 uM incubated for 2 hrs; conditions: Caco-2
[14] = Ratio of drug level in Wistar-Han rat blood to plasma; conditions: blood and plasma
Cytochrome P450 1A2 [15] = target: T1, Cytochrome P450 1A2 (Homo sapiens, UniProt P05177); assay: Inhibition of CYP1A2 in human liver microsomes using phenacetin as substrate by LC-MS/MS analysis; format: ADME; conditions: read-out: INH
T1 sequence (P05177 whole entry): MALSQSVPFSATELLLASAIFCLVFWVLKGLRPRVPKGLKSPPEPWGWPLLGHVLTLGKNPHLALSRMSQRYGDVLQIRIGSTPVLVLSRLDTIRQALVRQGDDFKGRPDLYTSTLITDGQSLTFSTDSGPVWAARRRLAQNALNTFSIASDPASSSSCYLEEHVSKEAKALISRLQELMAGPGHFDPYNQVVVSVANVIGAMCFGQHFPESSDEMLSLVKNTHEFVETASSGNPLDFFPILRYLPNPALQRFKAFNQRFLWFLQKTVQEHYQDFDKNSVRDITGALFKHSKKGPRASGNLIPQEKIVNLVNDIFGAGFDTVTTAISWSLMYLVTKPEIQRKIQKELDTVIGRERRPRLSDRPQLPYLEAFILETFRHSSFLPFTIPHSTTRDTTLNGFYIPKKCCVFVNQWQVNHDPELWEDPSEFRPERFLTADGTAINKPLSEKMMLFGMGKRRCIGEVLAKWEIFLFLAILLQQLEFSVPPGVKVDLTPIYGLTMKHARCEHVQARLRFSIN

Cytochrome P450 2A6 = target: T2, Cytochrome P450 2A6 (Homo sapiens, UniProt P11509); assay: Inhibition of CYP2A6 in human liver microsomes using coumarin as substrate by LC-MS/MS analysis; format: ADME
T2 sequence (P11509 whole entry): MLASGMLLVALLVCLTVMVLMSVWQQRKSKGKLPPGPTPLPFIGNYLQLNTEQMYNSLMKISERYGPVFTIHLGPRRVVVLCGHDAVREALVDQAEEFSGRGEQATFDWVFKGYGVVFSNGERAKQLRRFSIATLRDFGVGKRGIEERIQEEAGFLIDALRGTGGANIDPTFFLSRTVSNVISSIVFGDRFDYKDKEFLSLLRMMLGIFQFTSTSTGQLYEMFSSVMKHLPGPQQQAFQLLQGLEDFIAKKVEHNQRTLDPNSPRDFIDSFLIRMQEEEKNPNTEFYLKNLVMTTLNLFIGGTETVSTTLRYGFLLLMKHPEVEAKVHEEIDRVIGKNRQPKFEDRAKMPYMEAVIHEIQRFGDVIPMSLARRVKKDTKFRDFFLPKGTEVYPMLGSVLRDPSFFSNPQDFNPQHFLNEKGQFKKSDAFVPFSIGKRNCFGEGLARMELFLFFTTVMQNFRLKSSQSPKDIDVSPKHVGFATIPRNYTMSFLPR

Cytochrome P450 2B6 = target: T3, Cytochrome P450 2B6 (Homo sapiens, UniProt P20813); assay: Inhibition of CYP2B6 in human liver microsomes using bupropion as substrate by LC-MS/MS analysis; format: ADME
T3 sequence (P20813 whole entry): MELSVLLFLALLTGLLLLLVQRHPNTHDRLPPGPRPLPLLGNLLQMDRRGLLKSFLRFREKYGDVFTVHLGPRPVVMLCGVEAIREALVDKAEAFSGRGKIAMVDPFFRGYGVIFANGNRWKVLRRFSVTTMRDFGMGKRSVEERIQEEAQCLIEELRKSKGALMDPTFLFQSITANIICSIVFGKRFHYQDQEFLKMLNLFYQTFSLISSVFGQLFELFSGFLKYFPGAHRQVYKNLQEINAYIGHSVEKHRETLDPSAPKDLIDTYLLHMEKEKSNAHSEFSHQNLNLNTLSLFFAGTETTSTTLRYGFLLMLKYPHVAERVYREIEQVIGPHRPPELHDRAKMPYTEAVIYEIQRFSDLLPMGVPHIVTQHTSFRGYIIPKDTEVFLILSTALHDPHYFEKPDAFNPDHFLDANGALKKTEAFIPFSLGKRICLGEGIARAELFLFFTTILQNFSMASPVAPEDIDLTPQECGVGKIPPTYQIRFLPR

Cytochrome P450 2C8 = target: T4, Cytochrome P450 2C8 (Homo sapiens, UniProt P10632); assay: Inhibition of CYP2C8 in human liver microsomes using amodiaquine as substrate by LC-MS/MS analysis; format: ADME; conditions: read-out: INH
T4 sequence (P10632 whole entry): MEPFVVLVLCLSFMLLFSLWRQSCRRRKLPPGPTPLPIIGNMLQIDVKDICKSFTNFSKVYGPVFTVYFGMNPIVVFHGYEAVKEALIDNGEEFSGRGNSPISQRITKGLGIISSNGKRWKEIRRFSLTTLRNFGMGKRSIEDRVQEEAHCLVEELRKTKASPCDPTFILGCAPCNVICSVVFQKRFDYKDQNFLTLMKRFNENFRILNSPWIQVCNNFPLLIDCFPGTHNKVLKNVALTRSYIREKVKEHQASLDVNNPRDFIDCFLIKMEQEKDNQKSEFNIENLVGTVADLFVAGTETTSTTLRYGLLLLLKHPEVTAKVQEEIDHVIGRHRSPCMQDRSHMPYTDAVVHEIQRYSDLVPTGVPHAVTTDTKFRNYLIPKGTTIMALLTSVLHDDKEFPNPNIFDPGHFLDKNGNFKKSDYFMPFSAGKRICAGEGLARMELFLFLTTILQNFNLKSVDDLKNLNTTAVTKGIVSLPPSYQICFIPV

Cytochrome P450 2C9 = Cytochrome P450 2C9 (Homo sapiens, UniProt P11712); assay: Inhibition of CYP2C9 in human liver microsomes using diclofenac as substrate by LC-MS/MS analysis; format: ADME; conditions: read-out: INH
Chain of Cytochrome P450 2C9 (P11712 whole entry): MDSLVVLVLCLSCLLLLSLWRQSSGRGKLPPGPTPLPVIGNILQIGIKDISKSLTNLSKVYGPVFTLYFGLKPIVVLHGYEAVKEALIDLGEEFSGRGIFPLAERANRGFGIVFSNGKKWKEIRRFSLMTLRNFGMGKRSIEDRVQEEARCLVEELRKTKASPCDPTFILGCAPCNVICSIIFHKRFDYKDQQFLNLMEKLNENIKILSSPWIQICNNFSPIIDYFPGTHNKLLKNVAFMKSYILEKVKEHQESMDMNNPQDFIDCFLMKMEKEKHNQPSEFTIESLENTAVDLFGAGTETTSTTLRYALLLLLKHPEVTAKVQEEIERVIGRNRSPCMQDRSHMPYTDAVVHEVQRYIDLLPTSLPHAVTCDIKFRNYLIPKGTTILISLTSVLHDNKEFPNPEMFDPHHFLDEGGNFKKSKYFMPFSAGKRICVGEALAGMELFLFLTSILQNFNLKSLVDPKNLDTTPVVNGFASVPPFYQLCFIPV

Cytochrome P450 2C19 = Cytochrome P450 2C19 (Homo sapiens, UniProt P33261); assay: Inhibition of CYP2C19 in human liver microsomes using (S)-mephenytoin as substrate by LC-MS/MS analysis; format: ADME; conditions: read-out: INH
Chain of Cytochrome P450 2C19 (P33261 whole entry): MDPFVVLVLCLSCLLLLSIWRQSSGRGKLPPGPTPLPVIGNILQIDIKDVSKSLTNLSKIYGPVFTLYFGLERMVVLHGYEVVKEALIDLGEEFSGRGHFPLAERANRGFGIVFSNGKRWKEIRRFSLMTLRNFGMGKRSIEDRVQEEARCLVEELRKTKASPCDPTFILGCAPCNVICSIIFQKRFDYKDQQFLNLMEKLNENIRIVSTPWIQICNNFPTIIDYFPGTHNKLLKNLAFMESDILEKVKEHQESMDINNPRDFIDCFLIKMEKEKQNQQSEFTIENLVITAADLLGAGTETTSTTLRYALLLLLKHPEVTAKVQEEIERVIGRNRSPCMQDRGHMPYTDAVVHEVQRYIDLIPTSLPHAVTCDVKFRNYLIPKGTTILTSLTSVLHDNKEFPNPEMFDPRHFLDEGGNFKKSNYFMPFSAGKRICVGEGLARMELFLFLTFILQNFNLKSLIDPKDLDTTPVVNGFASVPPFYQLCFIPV

Cytochrome P450 2D6 = Cytochrome P450 2D6 (Homo sapiens, UniProt P10635); assay: Inhibition of CYP2D6 in human liver microsomes using dextromethorphan as substrate by LC-MS/MS analysis; format: ADME; conditions: read-out: INH
Chain of Cytochrome P450 2D6 (P10635 whole entry): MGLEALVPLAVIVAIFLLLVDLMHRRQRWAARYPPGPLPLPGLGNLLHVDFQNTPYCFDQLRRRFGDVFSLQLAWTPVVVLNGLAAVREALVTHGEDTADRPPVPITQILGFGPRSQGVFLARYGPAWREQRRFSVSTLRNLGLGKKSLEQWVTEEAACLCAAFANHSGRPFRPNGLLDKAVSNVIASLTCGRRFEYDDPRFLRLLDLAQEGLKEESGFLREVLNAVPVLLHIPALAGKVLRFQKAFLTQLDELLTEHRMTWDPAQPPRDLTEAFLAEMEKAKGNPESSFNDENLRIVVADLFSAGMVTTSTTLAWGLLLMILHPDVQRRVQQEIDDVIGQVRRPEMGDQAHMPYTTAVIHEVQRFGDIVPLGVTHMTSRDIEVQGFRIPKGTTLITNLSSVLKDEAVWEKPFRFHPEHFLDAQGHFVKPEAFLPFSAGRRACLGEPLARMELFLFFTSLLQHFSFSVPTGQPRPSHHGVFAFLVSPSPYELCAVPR

Cytochrome P450 2E1 = Cytochrome P450 2E1 (Homo sapiens, UniProt P05181); assay: Inhibition of CYP2E1 in human liver microsomes using chlorzoxazone as substrate by LC-MS/MS analysis; format: ADME
Chain of Cytochrome P450 2E1 (P05181 whole entry): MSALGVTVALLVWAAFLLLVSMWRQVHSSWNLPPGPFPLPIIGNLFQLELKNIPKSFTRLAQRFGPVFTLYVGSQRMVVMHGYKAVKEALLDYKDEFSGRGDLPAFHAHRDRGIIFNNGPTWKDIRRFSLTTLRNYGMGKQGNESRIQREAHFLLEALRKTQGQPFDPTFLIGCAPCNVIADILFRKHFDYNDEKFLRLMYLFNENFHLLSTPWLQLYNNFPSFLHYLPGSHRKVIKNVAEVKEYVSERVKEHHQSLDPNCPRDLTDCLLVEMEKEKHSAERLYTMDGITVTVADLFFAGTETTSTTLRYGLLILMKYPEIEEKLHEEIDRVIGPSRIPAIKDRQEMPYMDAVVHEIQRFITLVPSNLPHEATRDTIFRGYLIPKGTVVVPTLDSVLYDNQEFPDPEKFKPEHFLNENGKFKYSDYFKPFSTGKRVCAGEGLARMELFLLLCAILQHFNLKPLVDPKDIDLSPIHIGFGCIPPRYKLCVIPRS

Cytochrome P450 3A4 = Cytochrome P450 3A4 (Homo sapiens, UniProt P08684); assay: Inhibition of CYP3A4 in human liver microsomes using midazolam/testosterone as substrate by LC-MS/MS analysis; format: ADME; conditions: read-out: INH
Chain of Cytochrome P450 3A4 (P08684 whole entry): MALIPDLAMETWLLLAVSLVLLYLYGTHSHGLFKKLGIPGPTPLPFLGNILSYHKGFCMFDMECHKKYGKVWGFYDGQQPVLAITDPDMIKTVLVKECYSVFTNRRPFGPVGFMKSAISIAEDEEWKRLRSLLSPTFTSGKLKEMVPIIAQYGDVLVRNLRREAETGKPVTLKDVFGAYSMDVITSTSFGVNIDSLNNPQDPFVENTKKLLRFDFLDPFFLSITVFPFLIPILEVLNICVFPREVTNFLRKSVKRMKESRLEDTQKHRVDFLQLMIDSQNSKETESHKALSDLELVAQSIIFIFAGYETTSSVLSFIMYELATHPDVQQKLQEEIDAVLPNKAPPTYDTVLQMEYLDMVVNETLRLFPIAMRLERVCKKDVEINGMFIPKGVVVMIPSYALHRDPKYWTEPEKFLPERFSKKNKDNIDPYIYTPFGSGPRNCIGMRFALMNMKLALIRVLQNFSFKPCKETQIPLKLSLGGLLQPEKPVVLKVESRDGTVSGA

Cytochrome P450 1A2 [16] = target: T1, Cytochrome P450 1A2; assay: Induction of CYP1A2 in human hepatocytes by LC-MS/MS analysis; format: ADME, cell-based, Hepatocyte
MV4-11 [17] = assay: Antitumor activity against human MV4-11 cells xenografted in rat assessed as inhibition of tumor growth at 12 mg/kg, po administered for 15 days; format: functional, organism-based; conditions: time 15.0 day
Method in brief: (§2)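 Rat MV4-11 xenograft, oral dosing at 12 mg/kg daily for 15 days. Tumor growth was monitored during treatment and for a further 30 days without treatment.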

MV4-11 [18] = assay: Antitumor activity against human MV4-11 cells xenografted in rat assessed as inhibition of tumor growth at 12 mg/kg, po administered for 15 days measured after without treatment for additional 30 days; format: functional, organism-based; conditions: time 15.0 day; method in brief: as §2

| Structure (SMILES) | solubility at 24 h [2] [µg/mL] | Papp A→B at 2 h, 2 µM [3] [×10⁻⁶ cm/s] | CLH [4] [mL/min/kg] | clearance [5] [mL/min/kg] | Vd [6] [L/kg] | half-life [7] [min] | solubility at 24 h [11] [µg/mL] | CLhep predicted at 1 µM [1] [mL/min/kg] | pIC50 (A2780) | pIC50 (MOLM-13 [12]) | efflux ratio at 2 h, 2 µM [13] | other results |
| --- | --- | --- | --- | --- | --- | --- | --- | --- | --- | --- | --- | --- |
| COc1cc(F)ccc1-c1nc(Nc2cc(F)cc(CS(=N)(=O)CCCN)c2)ncc1F (centres undefined) | – | – | – | – | – | – | 294 (≈ 632 µM) | 18.3 | 6.65 | – | – | – |
| COc1cc(F)ccc1-c1cc(Nc2cc(CS(C)(=N)=O)ccn2)ncn1 (centres undefined) | 43 (≈ 111 µM) | 2.6 | – | – | – | – | 2 (≈ 5.16 µM) | – | 6.90 | 7.10 | 9.3 | – |
| COc1cc(F)ccc1-c1nc(Nc2cncc(CS(C)(=N)=O)c2)ncc1F (centres undefined) | – | 2.3 | – | – | – | – | 103 (≈ 254 µM) | 18.3 | 7.34 | – | > 10 | – |

Continued, in another order:

| solubility at 24 h [2] [µg/mL] | Papp A→B at 2 h, 2 µM [3] [×10⁻⁶ cm/s] | CLH [4] [mL/min/kg] | clearance [5] [mL/min/kg] | Vd [6] [L/kg] | half-life [7] [min] | solubility at 24 h [11] [µg/mL] | CLhep predicted at 1 µM [1] [mL/min/kg] | pIC50 (A2780) | pIC50 (MOLM-13 [12]) | efflux ratio at 2 h, 2 µM [13] | Structure (SMILES) | other results |
| --- | --- | --- | --- | --- | --- | --- | --- | --- | --- | --- | --- | --- |
| 30 (≈ 71 µM) | 16.8 | 26.7 | 21.7 | 1.6 | 60 | – | – | – | – | – | COc1cc(F)ccc1-c1nc(Nc2cc(F)cc(CS(C)(=N)=O)c2)ncc1F (stereo in doubt) | CLH ([1]; 1 µM): 31.7 mL/min/kg; T/C (MOLM-13 [8]): 0.26; T/C (MOLM-13 [9]): 0.26; T/C (MOLM-13 [10]): 0.34 |
| 309 (≈ 798 µM) | 3.5 | 2.5 | 18.3 | 1 | – | 479 (≈ 1240 µM) | 2.83 | 6.42 | 6.51 | 6.1 | COc1cc(F)ccc1-c1ncnc(Nc2cccc(CS(C)(=N)=O)c2)n1 (centres undefined) | blood plasma ratio [14]: 1.1; pIC50 (Cytochrome P450 1A2 [15]): < 4.70; INH (Cytochrome P450 2A6): > 20 µM; INH (Cytochrome P450 2B6): > 20 µM; pIC50 (Cytochrome P450 2C8): < 4.70; pIC50 (Cytochrome P450 2C9): < 4.70; pIC50 (Cytochrome P450 2C19): < 4.70; pIC50 (Cytochrome P450 2D6): < 4.70; INH (Cytochrome P450 2E1): > 20 µM; pIC50 (Cytochrome P450 3A4): < 4.70; Activity (Cytochrome P450 1A2 [16]): Not Active; Activity (MV4-11 [17]): Active; Activity (MV4-11 [18]): inactive |
| – | 5 | – | 55 | 2.2 | 36 | 155 (≈ 368 µM) | 35 | 6.74 | – | – | COc1cc(F)ccc1-c1nc(Nc2cc(F)cc(CS(C)(=N)=N)c2)ncc1F | – |
